# DNMT1 inh – human DNMT1 methyltransferase inhibitors, primary screen, biochemical, molecular beacon, fluorescence, HinP1I cleavage, uHTS; 0.83% of 360,000 active; inhibition (reported as % activation of signal), % at 10 µM; DNA (cytosine-5)-methyltransferase 1 (Homo sapiens), P26358; in the data active = inhibition above about 50%
# LMPTP block – LMPTP phosphatase inhibitors, primary screen, biochemical, fluorescence intensity, uHTS; 0.22% of 360,000 active; AID 651560, 2012; recombinant LMPTP-A, OMFP fluorogenic substrate; inhibition, % at 20 µM;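 active = compounds that cut the enzyme signal by at least half of the control window in the single-dose screen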
#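 Test system: LMPTP-A, protein tyrosine phosphatase of low molecular weight; Input: 0.625 nM enzyme; Incubation: 50 min dark incubation at room temperature; Signal: endpoint fluorescence intensity from OMFP dephosphorylation; Read-out basis: % inhibition versus control wells.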
# SUMO1 PPI mod – modulators of SUMO1 protein-protein interactions, primary screen, biochemical, uHTS | Small ubiquitin-related modifier 1 (Homo sapiens), P63165 | SUMO1 binding to a labelled peptide, TR-FRET, 1 h | inhibition, % at 20 µM | 0.33% of 360,000 active | AID 602429, 2012; in the data active = inhibition above about 37%
# HKDC1 inhibitor – HKDC1 hexokinase inhibitors, primary screen, biochemical, fluorescence, uHTS | Q2TB90 | recombinant HKDC1, G6PDH/diaphorase resazurin coupled fluorescence | inhibition, % at 20 µM | 0.16% of 340,000 active | AID 493160, 2011;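 active = inhibition above about 35% when tested at 20 µM, limit read from the data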
#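 Assay system – recombinant HKDC1 (HK5) hexokinase enzyme, produced in-house · Input – HKDC1 at 5 µg/mL · Reagent – glucose plus 1 mM ATP as hexokinase substrates · Timing – 90 min reaction incubation at room temperature, dark · Measured by – G6PDH/diaphorase-coupled fluorescence, 1 mM NADP, 100 µM resazurin, 525/613 nm · Benchmarks – DMSO-enzyme wells negative, buffer-substituted wells positive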
# Scp-1 inhibitor – Scp-1 phosphatase inhibitors, primary screen, biochemical, colorimetric, uHTS | AID 493091, 2011 | inhibition, % at 20 µM | Recombinant Scp1, phosphopeptide, malachite green phosphate absorbance | 0.88% of 340,000 active | Carboxy-terminal domain RNA polymerase II polypeptide A small phosphatase 1 (Homo …;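 active = inhibition above about 50% at 20 µM, limit read from the data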
#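 System: truncated SCP-1 phosphatase (76-261aa); medium: Tris acetate buffer pH 5.5 with MgCl2 and Tween-20; incubation: 45 min room-temperature reaction, 5 min colour, 30 min stabiliser; compound: single 20 µM dose, 1% DMSO; reagent: Phosphorylated 17-residue peptide substrate; read-out: % inhibition at 20 µM; technique: colorimetric free-phosphate detection, absorbance 630 nm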
# STEP inh – STEP phosphatase inhibitors, primary screen, biochemical, fluorescence intensity, uHTS; recombinant STEP, OMFP fluorogenic substrate; inhibition, % at 20 µM; AID 588621, 2011; 0.25% of 360,000 active; Tyrosine-protein phosphatase non-receptor type 5 (Homo sapiens), P54829;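 active = inhibition at 20 µM, scaled per plate between control wells, above about 37%, limit read from the data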
#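 Material: STEP (striatal-enriched tyrosine phosphatase) enzyme, cell-free | Medium: 50 mM Bis-Tris pH 6.0 with 2.5 mM DTT and 0.005% Tween 20 | Read-out: Percent inhibition scaled to no-enzyme and uninhibited-enzyme controls, plate-pattern corrected | Signal: Fluorescence read at 480 nm ex / 540 nm em | Times: 20 min reaction, room temperature, in the dark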
# Scp1 confirm – Scp-1 phosphatase inhibitors, retest, confirmation, biochemical, colorimetric, single concentration; shares compounds with Scp-1 inhibitor; recombinant SCP-1 catalytic domain, phosphate release, malachite green absorbance; inhibition, % at 20 µM; 61% of 2,500 active; AID 540281, 2011
# MG interference – colorimetric readout interference by compounds, confirmation, artefact control for Scp-1 inhibitor project, biochemical, single concentration; AID 540313, 2011; Colorimetric interference counterscreen, malachite green absorbance 630 nm; shares compounds with Scp-1 inhibitor; apparent inhibition (interference), % at 20 µM; 2,500 tested, under 10 active;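 note: compounds added after enzyme reaction finished so only phosphate colour detection is probed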
# Scp-1 Tm shift – Scp-1 binding by thermal shift, confirmation, orthogonal assay for Scp-1 inhibitor project, biophysical, differential scanning fluorimetry | shares compounds with Scp-1 inhibitor | Recombinant SCP1, Sypro Orange thermal shift Tm | thermal shift relative to vanadate control, % at 40 µM | 25% of 1,500 active | AID 540329, 2011;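 active = substances whose mean melting-temperature shift, as a percentage of the reference inhibitor's shift, reaches about 5.3%, limit read from the data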
# Beacon interf DR – spectral interference with molecular beacon fluorescence, dose response, artefact control for DNMT1 inhibitor project, biochemical, fluorescent molecular beacon; shares compounds with DNMT1 inh; spectral interference counter-screen; IC50, µM; 200 tested, under 10 active; AID 602382, 2012; call rule not given here
# DNMT1 inh conf – DNMT1 methyltransferase inhibitor retest, confirmation, biochemical, molecular beacon, fluorescence, single concentration. shares compounds with DNMT1 inh. DNMT1 molecular beacon HinP1I cleavage. inhibition, % at 10 µM. 8% of 2,300 active;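 active = average inhibition of at least 30% in the single-concentration confirmation test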
# Beacon interf – shows spectral interference in the DNMT1 beacon assay. shares compounds with DNMT1 inh. DNMT1 molecular beacon spectral interference counterscreen, fluorescence 485/520. activation (fluorescence interference), % at 10 µM. 1% of 2,300 active. AID 602387;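 active = activation of at least 30% at 10 µM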;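 note: DNMT1 catalytic domain with a HinP1I cleavage step and a FAM/dabcyl DNA beacon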
# Hits are given with their value; . = inactive; / = no result shown. This is a sample that favours compounds with a hit; in the whole collection about 1.8% have one here.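 Rule for the calls, unless noted: active = inhibition of at least 30% at 20 µM; inactive = the rest.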
SMILES,DNMT1 inh,LMPTP block,SUMO1 PPI mod,HKDC1 inhibitor,Scp-1 inhibitor,STEP inh,Scp1 confirm,MG interference,Scp-1 Tm shift,DNMT1 inh conf,Beacon interf,others
COc1cccc(O)c1CN1CCCC(C(=O)c2ccccc2SC)C1 (centres undefined),.,.,.,.,.,.,/,/,/,/,/,
CCN1CCC2(CC1)NC(=O)c1ccccc1O2,.,.,.,.,.,.,/,/,/,/,/,
O=C1NC(=O)N(c2ccc3c(c2)OCO3)C(=O)/C1=C\c1ccc(-c2ccccc2C(=O)O)o1,89.8,.,.,.,56.3,.,51.6,.,.,.,.,
C[N+](C)(C)c1ccccc1,.,.,.,.,51.7,.,.,.,/,/,/,
Cc1cc(/C=C2\C(=O)NC(=O)N(c3ccc(Cl)cc3)C2=O)c(C)n1-c1cccc(C(=O)O)c1,74.0,.,.,.,51.6,.,51.0,.,6.9,.,.,
C=CCN1C(=O)NC(=O)/C(=C/c2cc3c4c(c2)CCCN4CCC3)C1=O,.,.,.,.,.,.,/,/,/,/,/,
CC(C)Cc1[nH]c(=O)c(C#N)c2c1CCC2,.,.,.,.,87.4,.,.,.,/,/,/,
O=[N+]([O-])c1cccc(O)c1,.,.,.,.,.,.,/,/,/,/,/,
c1ccc2c(c1)-c1cccc3cccc-2c13,.,.,.,.,.,.,/,/,/,/,/,
O=[N+]([O-])c1cc(S(=O)(=O)c2ccc(O)c([N+](=O)[O-])c2)ccc1O,.,.,.,.,56.0,.,61.3,.,17.2,/,/,
CC1C(=O)OC2CCN3CC4OC4(COC(=O)C(C)(O)C1(C)O)C23 (centres undefined),.,.,.,.,.,.,/,/,/,/,/,
Cc1cc(/C=C2\C(=O)NC(=O)N(c3ccc(Br)cc3)C2=O)c(C)n1-c1cc(C(=O)O)cc(C(=O)O)c1,83.4,.,.,.,60.1,.,41.9,.,.,.,.,
CCOc1cccc(N2C(=O)/C(=C/c3ccco3)C(=O)NC2=S)c1,98.0,.,56.4,.,74.1,55.5,70.4,.,6.4,79.7,.,Beacon interf DR=.
C=CCCC1(C(C)C)C(=O)NC(=S)NC1=O,.,.,.,.,.,.,/,/,/,/,/,
COc1ccc(CN2C(=O)NC(=O)/C(=C\c3ccco3)C2=O)cc1,86.1,.,.,.,82.0,.,57.9,.,5.5,.,.,Beacon interf DR=.
O=C1NC(=O)N(CCc2ccc(F)cc2)C(=O)/C1=C/c1ccco1,98.4,65.8,80.4,.,91.7,47.7,66.4,.,.,.,.,

# Compound activity (PubChem BioAssay)
